High-throughput results as filed in PubChem.
An excerpt weighted towards active compounds, which were near 5.8% of everything screened.
KDM4C inh – inhibitors of GASC-1 (KDM4C) histone demethylase, primary screen, biochemical, single concentration HTS | GST-KDM4C 2-372, H3K9me3 peptide, LANCE TR-FRET | inhibition, % at 12.5 µM | 0.15% of 96,000 active | AID 720574, 2013;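 active = mean replicate inhibition above about 25%, with at least 55% of replicates also reaching it, limit read from the data, passing the limit was not always enough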
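System: N-terminal GST-fused human GASC-1 (KDM4C) fragment, residues 2-372; amount: enzyme final amount 10 nM; incubation: reaction 30 min RT, detection step 1 h RT; medium: HEPES buffer, pH 7.5, plus ascorbate; technique: LANCE TR-FRET, Eu antibody, ULight-streptavidin, EDTA, ex 340 nm, em 618/671 nm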
Tcruzi prolif – T. cruzi intracellular proliferation inhibitors, primary screen, cell-based, beta-gal Tulahuen parasites, NIH3T3 host, luminescence; 5.9% of 77,000 active; inhibition, % at 8.34 µM; AID 624255, 2012; T. cruzi beta-gal in NIH3T3, GalScreen luminescence, 90 h;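 active = mean inhibition above about 93%, with at least 55% of replicates each passing it, limit read from the data, passing the limit was not always enough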
Pf Dd2 inh – P. falciparum Dd2 growth inhibitors, primary screen, SYBR Green fluorescence, single dose replicates | 72 h; hits give low values | activity change, % at 10 µM | 2.3% of 94,000 active; in the data active = activity change below about -80%
IDH1 mut inh – inhibitors of IDH1 R132H reductase, primary screen, biochemical, plate reader, single point. Isocitrate dehydrogenase [NADP] cytoplasmic (Homo sapiens), O75874. diaphorase/resazurin fluorescence, 60 min. inhibition, % at 10 µM. 0.18% of 70,000 active. AID 624101, 2012; in the data active = inhibition above about 34%;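 note: 0% = DMSO and 100% = no enzyme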
Target sequence (O75874 whole entry R132H): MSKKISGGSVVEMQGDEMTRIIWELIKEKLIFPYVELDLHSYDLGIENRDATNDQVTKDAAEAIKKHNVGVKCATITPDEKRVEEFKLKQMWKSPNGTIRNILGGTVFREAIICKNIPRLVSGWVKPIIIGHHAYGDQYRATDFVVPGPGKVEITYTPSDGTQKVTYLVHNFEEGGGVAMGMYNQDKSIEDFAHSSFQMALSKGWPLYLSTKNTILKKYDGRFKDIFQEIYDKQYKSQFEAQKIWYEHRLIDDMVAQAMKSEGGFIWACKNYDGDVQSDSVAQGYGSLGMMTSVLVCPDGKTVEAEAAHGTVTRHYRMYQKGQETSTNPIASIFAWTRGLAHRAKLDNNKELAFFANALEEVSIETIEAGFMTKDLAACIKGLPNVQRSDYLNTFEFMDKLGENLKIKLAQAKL
* hit, by the source's call; u = inconclusive; x = no result shown.

SMILES	KDM4C inh	Tcruzi prolif	Pf Dd2 inh	IDH1 mut inh
C[C@@H]1CCCCO[C@H](CN(C)C(=O)Nc2ccc(C(F)(F)F)cc2)[C@H](C)CN([C@H](C)CO)C(=O)c2cc(NS(=O)(=O)c3ccccc3)ccc2O1	0	98	-86*	x
C[C@@H]1CN([C@H](C)CO)C(=O)c2c(c3ccccc3n2C)-c2ccccc2CO[C@@H]1CN(C)Cc1cccc(C(F)(F)F)c1	-3	x	-87*	x
C[C@@H]1CN([C@H](C)CO)C(=O)c2cccc(NS(=O)(=O)c3ccc(Cl)cc3)c2O[C@@H]1CN(C)Cc1ccc(C(=O)Nc2ccccc2N)cc1	-3	93	-87*	0
Cc1cccc(-c2nnc(SCC(=O)Nc3c(F)cc(F)cc3Br)n2C)c1	x	x	x	0
CCn1c(SCC(=O)c2ccc(OC)cc2)nnc1-c1cccs1	x	x	x	0
COc1ccc(NC(=O)N(C)C[C@H]2Oc3c(NC(=O)Nc4ccccc4)cccc3C(=O)N([C@H](C)CO)C[C@H]2C)cc1	3	-7	-86*	x
N#C[C@@H]1[C@H](c2ccccc2-c2ccc(F)cc2)[C@H](CO)N1C(=O)NC1CCCC1	0	x	-92*	x
O=C(C1CCCC1)N1CC2(C1)[C@@H](c1ccccc1)[C@H](CO)N2Cc1ccc(Cl)cc1	1	x	-85*	x
COc1ccc2c3c([nH]c2c1)[C@H](CO)N(C(=O)Nc1ccc(F)cc1)CC31CCN(S(=O)(=O)c2ccc(C)cc2)CC1	1	x	-82*	x
C[C@@H]1CCCCO[C@@H](CN(C)C(=O)CCCN(C)C)[C@H](C)CN([C@@H](C)CO)C(=O)c2cc(N(C)C)ccc2O1	3	27	24	-1
CC(C)NC[C@@H]1[C@@H](c2ccc(C3=CCCCC3)cc2)[C@@H](CO)N1C(=O)CC1CC1	x	x	-83*	x
C[C@@H]1CN([C@@H](C)CO)C(=O)c2cc(C#Cc3ccccc3)cnc2O[C@H]1CN(C)CC1CCOCC1	35*	1	-36	25
C[C@@H]1CN([C@@H](C)CO)S(=O)(=O)c2ccc(-c3ccncc3)cc2O[C@H]1CN(C)Cc1ccc(Oc2ccccc2)cc1	4	54	-86*	8
COc1ccc(S(=O)(=O)n2cc(-c3ccc(C)cc3)c(N)n2)c(OC)c1	x	x	x	0
Cc1ccc(S(=O)(=O)NCC(=O)Nc2ccc(Cl)c(C(F)(F)F)c2)cc1	x	x	x	0
COc1ccc(S(=O)(=O)Nc2ccc3c(c2)C(=O)N([C@H](C)CO)C[C@H](C)[C@@H](CN(C)Cc2ccc(Cl)c(Cl)c2)OCCCC[C@@H](C)O3)cc1	0	x	-90*	2
COc1ccc(S(=O)(=O)N(C)C[C@H]2Oc3c(NC(=O)Nc4ccc5c(c4)OCO5)cccc3C(=O)N([C@H](C)CO)C[C@H]2C)cc1	1	8	-14	1
COc1cc(Cl)c(C)cc1NC(=O)C(CC(C)C)N1C(=O)c2ccccc2C1=O (stereo unspecified)	x	x	x	3
COc1ccccc1-c1ccc2c(c1)O[C@H](CN(C)Cc1ccc3c(c1)OCO3)[C@@H](C)CN([C@H](C)CO)S2(=O)=O	1	x	-84*	-3
COc1ccc(OC)c(S(=O)(=O)N2CCC(C(=O)Nc3ccc(Cl)cc3)CC2)c1	x	x	x	0
Cc1ccccc1S(=O)(=O)N1CC[C@@H]2[C@@H](CO)Nc3ccc(-c4cccc(C#N)c4)cc3[C@@H]21	-2	33	-62	x
C[C@@H]1CN([C@@H](C)CO)C(=O)c2cccc(NC(=O)Nc3cccc4ccccc34)c2O[C@@H]1CN(C)Cc1ccc(C(=O)Nc2ccccc2N)cc1	-2	x	-92*	x
Cc1nnc(SCC(=O)Nc2cc(Cl)ccc2Cl)s1	x	x	x	-1
C[C@H]1CN([C@@H](C)CO)S(=O)(=O)c2ccc(C#Cc3ccccn3)cc2O[C@@H]1CN(C)C	-1	x	13	0
Cc1ccc(S(=O)(=O)N(C)C[C@H]2OCCCC[C@H](C)Oc3ccc(NC(=O)Nc4ccc(F)cc4)cc3C(=O)N([C@H](C)CO)C[C@H]2C)cc1	0	x	u	1
SMILES	KDM4C inh	Tcruzi prolif	Pf Dd2 inh	IDH1 mut inh
O=S(=O)(NC1CCN(Cc2ccc(OCCO)cc2)CC1)c1cc(Cl)ccc1Cl	x	x	x	37*
COc1ccc(CN(C)C[C@@H]2Oc3ccc(NC(=O)Nc4ccccc4)cc3C(=O)N([C@@H](C)CO)C[C@@H]2C)cc1	0	15	13	0
O=c1cc(Nc2ccccc2)cc[nH]1	x	x	x	-2
CC(C)CC#Cc1ccc2c(c1)O[C@H](CN(C)S(=O)(=O)c1ccc(F)cc1)[C@@H](C)CN([C@H](C)CO)S2(=O)=O	1	x	-66	0
Cc1ccc(C(C)C)c(OCCSc2nc(N)cc(N)n2)c1	x	x	x	0
COc1ccc2c3c([nH]c2c1)[C@H](CO)N(CC1CC1)CC31CN(C(=O)c2ccc(F)cc2)C1	0	x	-62	x
Cc1noc(C)c1S(=O)(=O)Nc1ccc2c(c1)C(=O)N([C@@H](C)CO)C[C@@H](C)[C@@H](CN(C)Cc1ccc(Cl)c(Cl)c1)OCCCC[C@@H](C)O2	0	94	-82*	x
O=C(NCCCn1ccnc1)c1cc(-c2ccc(Br)cc2)nc2ccccc12	x	x	x	42*
CCC(=O)N[C@H]1C=C[C@H](CC(=O)NCC2CCCCC2)O[C@@H]1CO	-1	-62	-88*	-1
C[C@@H]1CN([C@@H](C)CO)C(=O)Cc2cc(NC(=O)Nc3ccc(C(F)(F)F)cc3)ccc2O[C@H]1CN(C)CC1CCCCC1	-3	-25	-87*	0
COc1ccccc1-c1ccc([C@@H]2[C@@H](C#N)N(C(=O)C3CCC3)[C@H]2CO)cc1	0	49	4	x
COc1ccc(S(=O)(=O)Nc2ccc3c(c2)CC(=O)N([C@@H](C)CO)C[C@H](C)[C@H](CN(C)S(=O)(=O)c2ccc(OC)cc2)O3)cc1	-5	3	-86*	-3
C[C@@H]1CN([C@H](C)CO)C(=O)c2cc(/C=C/c3ccccc3)cnc2O[C@@H]1CN(C)S(=O)(=O)c1ccccc1F	-4	84	-41	2
C[C@H](CO)N1C[C@H](C)[C@@H](CN(C)Cc2ccc(C(=O)Nc3ccccc3N)cc2)Oc2c(NC(=O)Nc3ccccc3)cccc2C1=O	0	87	-86*	x
